From ChEMBL document CHEMBL1123069, “[[(4,5-Dihydro-2-oxazolyl)phenoxy]alkyl]isoxazoles. Inhibitors of picornavirus uncoating” (1985)
Values after ≈ are worked out from the molar mass of the structure shown. Active and inactive are the calls of the source. No cut-off for these calls is given here.

Tests used:
[1] = In vitro antiviral activity against mice infected intracerebrally with Poliovirus type-2; type: functional
Mus musculus [2] = species on record: Mus musculus; assay: MIC at the Maximal testable level in mice was evaluated; type: functional; settings: read-out: MIC
Enterovirus = assay: In vitro antiviral activity against Rhinovirus type-2; type: functional
Mus musculus [3] = assay: Prevention of Echo-9-Induced Paralysis in Suckling mice by intraperitoneal administration at dose 3.3 mg/kg; Expressed as % nonparalyzed; type: functional
Outline: (§1)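 Suckling mice infected subcutaneously with a lethal dose of ECHO-9 virus. Intraperitoneal dosing at 1.0, 3.3, 10 or 33 mg/kg, or placebo, began 1 h before infection and continued once daily for 8 days. Groups of 30 animals were scored for paralysis, and the test ended 14 days post-infection. Results are given as % nonparalyzed (± spread) and as the nonparalyzed/total count.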

Mus musculus [4] = assay: In vivo antiviral activity of the compound in Placebo treated mice infected with Poliovirus; 4/20; type: functional
Outline: (§2)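 Mice given oral drug or placebo starting 1 h before intracerebral infection with poliovirus type 2. Doses were 4, 8, 16 or 32 mg/kg, with 20 mice per group. Survival was scored as % survivors and number surviving out of total, with the test ending 20 days post-infection.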

Mus musculus [5] = assay: In vivo antiviral activity at 4 mg/kg oral dose in mice infected with Poliovirus; 8/20; type: functional; outline: as §2
Mus musculus [6] = assay: In vivo antiviral activity at 8 mg/kg oral dose in mice infected with Poliovirus; type: functional; outline: as §2
Mus musculus [7] = assay: Prevention of Echo-9-Induced Paralysis in Suckling mice by intraperitoneal administration at dose 33 mg/kg; Expressed as % nonparalyzed; type: functional; outline: as §1
Mus musculus [8] = assay: Prevention of Echo-9-Induced Paralysis in Suckling mice by intraperitoneal administration at dose 1 mg/kg; expressed as no. nonparalyzed/total 2/30; type: functional; outline: as §1
Mus musculus [9] = species on record: Mus musculus; assay: Prevention of Echo-9-Induced Paralysis in Suckling mice with Placebo; expressed as no. nonparalyzed/total 0/30; type: functional; outline: as §1
Mus musculus [10] = assay: In vivo antiviral activity at 32 mg/kg oral dose in mice infected with Poliovirus; type: functional; outline: as §2
Mus musculus [11] = assay: In vivo antiviral activity at 32 mg/kg oral dose in mice infected with Poliovirus; 15/20; type: functional; outline: as §2
Mus musculus [12] = assay: In vivo antiviral activity at 16 mg/kg oral dose in mice infected with Poliovirus;13/20; type: functional; outline: as §2
Mus musculus [13] = assay: In vivo antiviral activity at 4 mg/kg oral dose in mice infected with Poliovirus; type: functional; outline: as §2
Mus musculus [14] = assay: Prevention of Echo-9-Induced Paralysis in Suckling mice by intraperitoneal administration at dose 10 mg/kg; Expressed as % nonparalyzed; type: functional; outline: as §1
Mus musculus [15] = assay: Prevention of Echo-9-Induced Paralysis in Suckling mice by intraperitoneal administration at dose 1 mg/kg; Expressed as % nonparalyzed; type: functional; outline: as §1
Mus musculus [16] = assay: Prevention of Echo-9-Induced Paralysis in Suckling mice by intraperitoneal administration at dose 3.3 mg/kg; expressed as no. nonparalyzed/total 6/30; type: functional; outline: as §1
Mus musculus [17] = assay: In vivo antiviral activity at 16 mg/kg oral dose in mice infected with Poliovirus; type: functional; outline: as §2
Mus musculus [18] = assay: In vivo antiviral activity of the compound in Placebo treated mice infected with Poliovirus; type: functional; outline: as §2
Mus musculus [19] = assay: Prevention of Echo-9-Induced Paralysis in Suckling mice by intraperitoneal administration at dose 33 mg/kg; expressed as no. nonparalyzed/total 29/30; type: functional; outline: as §1
Mus musculus [20] = assay: Prevention of Echo-9-Induced Paralysis in Suckling mice by intraperitoneal administration at dose 10 mg/kg; expressed as no. nonparalyzed/total 19/30; type: functional; outline: as §1
Mus musculus [21] = assay: In vivo antiviral activity at 8 mg/kg oral dose in mice infected with Poliovirus; 9/20; type: functional; outline: as §2
Mus musculus [22] = species on record: Mus musculus; assay: Prevention of Echo-9-Induced Paralysis in Suckling mice with Placebo; Expressed as % nonparalyzed; type: functional; outline: as §1
Mus musculus [23] = assay: In vitro antiviral activity against mice infected intracerebrally with Poliovirus type-2; IA=Inactive; type: functional, organism-based

## Cc1cc(CCCCCCCCOc2ccc(C3=NCCO3)cc2)on1
[1]
  MIC: 0.01 µg/mL (≈ 0.0281 µM)
Mus musculus [2]
  maximal testable concentration: 8 µg/mL
Enterovirus
  MIC: 0.16 µg/mL (≈ 0.449 µM)

## Cc1cc(CCCCCCCOc2ccc(C3=NCC(C)O3)cc2)on1 (stereo not given)
[1]
  MIC: 0.49 µg/mL (≈ 1.37 µM)
Mus musculus [2]
  maximal testable concentration: 6.2 µg/mL
Enterovirus
  MIC: 0.06 µg/mL (≈ 0.168 µM)

## Cc1cc(CCCCCCCOc2ccc(C3=NCCO3)cc2)on1 [DISOXARIL]
[1]
  MIC: 0.004 µg/mL (≈ 0.0117 µM)
Mus musculus [3]
  Activity: 20%
Mus musculus [2]
  maximal testable concentration: 6.2 µg/mL
Mus musculus [4]
  No. of survivors/total: 4
Mus musculus [5]
  No. of survivors/total: 8
Mus musculus [6]
  Survivors: 45%
Mus musculus [7]
  Activity: 96.7%
Mus musculus [8]
  Activity: 2
Mus musculus [9]
  Activity: 0
Mus musculus [10]
  Survivors: 71%
Mus musculus [11]
  No. of survivors/total: 15
Mus musculus [12]
  No. of survivors/total: 13
Mus musculus [13]
  Survivors: 40%
Mus musculus [14]
  Activity: 63.7%
Mus musculus [15]
  Activity: 6.7%
Mus musculus [16]
  Activity: 6
Mus musculus [17]
  Survivors: 65%
Mus musculus [18]
  Survivors: 20%
Mus musculus [19]
  Activity: 29
Enterovirus
  MIC: 0.1 µg/mL (≈ 0.292 µM)
Mus musculus [20]
  Activity: 19
Mus musculus [21]
  No. of survivors/total: 9
Mus musculus [22]
  Activity: 0%

## Cc1cc(CCCCCCCOc2ccc(C3=N[C@H](C)CO3)cc2)on1
[1]
  MIC: 0.16 µg/mL (≈ 0.449 µM)
Mus musculus [2]
  maximal testable concentration: 3.1 µg/mL
Enterovirus
  MIC: 0.02 µg/mL (≈ 0.0561 µM)

## Cc1cc(CCCCCCCOc2ccc(C3=NC(C)CO3)cc2)on1 (stereo not given)
[1]
  MIC: 0.12 µg/mL (≈ 0.337 µM)
Mus musculus [2]
  maximal testable concentration: 3.1 µg/mL
Enterovirus
  MIC: 0.04 µg/mL (≈ 0.112 µM)

## Cc1cc(CCCCCCOc2ccc(C3=NCCO3)cc2)on1
[1]
  MIC: 0.008 µg/mL (≈ 0.0244 µM)
Mus musculus [2]
  maximal testable concentration: 3.1 µg/mL
Enterovirus
  MIC: 0.12 µg/mL (≈ 0.365 µM)

## Cc1cc(CCCCCOc2ccc(C3=NCCO3)cc2)on1
[1]
  MIC: 0.003 µg/mL (≈ 0.00954 µM)
Mus musculus [2]
  maximal testable concentration: 3.1 µg/mL
Enterovirus
  MIC: 0.1 µg/mL (≈ 0.318 µM)

## COCC1CN=C(c2ccc(OCCCCCCCc3cc(C)no3)cc2)O1 (stereo not given)
Mus musculus [2]
  maximal testable concentration: 3.1 µg/mL
Mus musculus [23]
  MIC: inactive
Enterovirus
  MIC: 0.2 µg/mL (≈ 0.517 µM)

## CCOC(=O)c1ccc(OCCCCCCCc2cc(C)no2)cc1
[1]
  MIC: > 0.8 µg/mL
Enterovirus
  MIC: 0.025 µg/mL (≈ 0.0724 µM)

## Cc1cc(CCCCCCCOc2ccc(C3=NC(CO)CO3)cc2)on1 (stereo not given)
Mus musculus [2]
  maximal testable concentration: 3.1 µg/mL
Mus musculus [23]
  MIC: inactive
Enterovirus
  MIC: 0.9 µg/mL (≈ 2.42 µM)

## COc1ccc(OCCCCCCCc2cc(C)no2)c(Cl)c1
[1]
  MIC: 0.05 µg/mL (≈ 0.148 µM)
Enterovirus
  MIC: 0.04 µg/mL (≈ 0.118 µM)

## Cc1cc(CCCCOc2ccc(C3=NCCO3)cc2)on1
[1]
  MIC: 0.49 µg/mL (≈ 1.63 µM)
Mus musculus [2]
  maximal testable concentration: 6.2 µg/mL
Enterovirus
  MIC: 0.53 µg/mL (≈ 1.76 µM)

## Cc1cc(CCCCCCCOc2ccc(C3=NC(C)(C)CO3)cc2)on1
[1]
  MIC: 1.1 µg/mL (≈ 2.97 µM)
Mus musculus [2]
  maximal testable concentration: 3.1 µg/mL
Enterovirus
  MIC: 0.06 µg/mL (≈ 0.162 µM)

## Cc1cc(CCCCCCCOc2ccc(C3=NCC(CO)O3)cc2)on1 (stereo not given)
[1]
  MIC: 2.6 µg/mL (≈ 6.98 µM)
Mus musculus [2]
  maximal testable concentration: 3.1 µg/mL
Enterovirus
  MIC: 1.6 µg/mL (≈ 4.3 µM)
